ChEMBL document CHEMBL2163344, “Immunomodulatory properties of novel nucleotide oligomerization domain 2 (nod2) agonistic desmuramyldipeptides” (J Med Chem, 2012)
Calls of active or inactive are those of the source. The rule behind the calls is not given here.

Assays:
Format in all cases: functional, cell-based
PBMC [1] = experiment: Immunomodulatory activity in human PBMCs assessed as reduction in PMA/ionomycin-induced TNFalpha release at 20 uM incubated for 18 hrs by multiplexed cytokine assay
How it was run: (§1)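 Ficoll-isolated human PBMC, 1 × 10^6 cells per well, treated with 20 μM compound (DMSO ≤0.1%) plus PMA 3.33 ng/mL and ionomycin 500 nM for 18 h at 37 °C, 5% CO2. Cell-free supernatant cytokines measured by CBA human inflammatory kit on a flow cytometer against recombinant standards. Reported as % of PMA/ionomycin-only release; duplicates, three experiments, three donors.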

PBMC [2] = experiment: Immunomodulatory activity in human PBMCs assessed as increase in PMA/ionomycin-induced TNFalpha release at 20 uM by multiplexed cytokine assay; conditions: TDE = time-dependent effect; how it was run: as §1
PBMC [3] = experiment: Immunomodulatory activity in human PBMCs assessed as increase in PMA/ionomycin-induced IL10 release at 20 uM incubated for 4 to 40 hrs by multiplexed cytokine assay
How it was run: (§2)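 PBMC time course: 20 μM compound with PMA 3.33 ng/mL and ionomycin 500 nM. Supernatants collected at 4, 18 and 40 h and cytokines read by cytometric bead array. Compared with PMA/ionomycin-only control; two independent experiments in duplicate, two donors.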

PBMC [4] = experiment: Immunomodulatory activity in human PBMCs assessed as increase in PMA/ionomycin-induced IL8 release at 20 uM incubated for 4 to 40 hrs by multiplexed cytokine assay; how it was run: as §2
PBMC [5] = experiment: Immunomodulatory activity in human PBMCs assessed as increase in PMA/ionomycin-induced IL-12p70 release at 20 uM by multiplexed cytokine assay; conditions: TDE = time-dependent effect; how it was run: as §1
PBMC [6] = experiment: Immunomodulatory activity in human PBMCs assessed as increase in PMA/ionomycin-induced IL10 release at 0.2 to 200 uM incubated for 18 hrs by multiplexed cytokine assay
How it was run: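 Human PBMC stimulated with PMA 3.33 ng/mL and ionomycin 500 nM plus compound at 0.2, 2, 20 or 200 μM for 18 h. Supernatant cytokines quantified by cytometric bead array. Compared with PMA/ionomycin-only cells; two independent experiments in duplicate, two donors, mean ± SD.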

PBMC [7] = experiment: Immunomodulatory activity in human PBMCs assessed as increase in PMA/ionomycin-induced TNFalpha release incubated for 18 hrs by multiplexed cytokine assay; how it was run: as §1
PBMC [8] = experiment: Immunomodulatory activity in human PBMCs assessed as increase in PMA/ionomycin-induced IL6 release incubated for 18 hrs by multiplexed cytokine assay
PBMC [9] = experiment: Immunomodulatory activity in human PBMCs assessed as increase in PMA/ionomycin-induced IL-1beta release incubated for 18 hrs by multiplexed cytokine assay

Row | SMILES | Activity (PBMC [1]) | Activity (PBMC [2]) | Activity (PBMC [3]) | Activity (PBMC [4]) | Activity (PBMC [5]) | Activity (PBMC [6]) | Activity (PBMC [7]) | Activity (PBMC [8]) | Activity (PBMC [9])
1 | CCOC(=O)CC[C@@H](NC(=O)[C@H](C)NC(=O)CNC(=O)c1cc2ccccc2[nH]1)C(N)=O | Active |  |  |  |  |  |  |  | 
2 | CCOC(=O)CC[C@@H](NC(=O)[C@H](C)NC(=O)CNC(=O)c1cc2ccccc2[nH]1)C(=O)OCC |  | tde | inactive | inactive | tde | inactive | Dose-dependent effect | Dose-dependent effect | Dose-dependent effect
3 | CCCCOC(=O)[C@@H](CCC(N)=O)NC(=O)[C@H](C)NC(=O)[C@@H](C)O[C@H]1[C@H](O)[C@@H](CO)OC(O)[C@@H]1NC(C)=O (some centres not stated) [MURABUTIDE] |  | tde | inactive | inactive | tde | inactive | Dose-dependent effect | Dose-dependent effect | Dose-dependent effect
